From PubChem BioAssay
In the library only some 2.1% were active in any assay of this set; here they are far more common.
EBI2 antag = EBI2 receptor antagonists, beta-arrestin recruitment, primary screen, cell-based, luminescence, 7a,25-OHC stimulation, uHTS; 0.81% of 360,000 active; AID 651636, 2012; G-protein coupled receptor 183 (Homo sapiens), P32249; inhibition, % at 5 µM; 7a,25-OHC stimulated; in the data active means inhibition above about 38%;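 further: enzyme fragment complementation signal reports receptor beta-arrestin coupling in cells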
APJ antag = antagonists of human apelin receptor APJ, primary screen, CHO-K1 cells, beta-arrestin complementation, luminescence | P35414 | inhibition, % at 20 µM | 0.32% of 330,000 active;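 active means inhibition above about 40% at 20 µM, limit read from the data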;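 further: cells challenged with 10 nM apelin-13 agonist together with compound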
Target sequence (P35414 whole entry, looked up): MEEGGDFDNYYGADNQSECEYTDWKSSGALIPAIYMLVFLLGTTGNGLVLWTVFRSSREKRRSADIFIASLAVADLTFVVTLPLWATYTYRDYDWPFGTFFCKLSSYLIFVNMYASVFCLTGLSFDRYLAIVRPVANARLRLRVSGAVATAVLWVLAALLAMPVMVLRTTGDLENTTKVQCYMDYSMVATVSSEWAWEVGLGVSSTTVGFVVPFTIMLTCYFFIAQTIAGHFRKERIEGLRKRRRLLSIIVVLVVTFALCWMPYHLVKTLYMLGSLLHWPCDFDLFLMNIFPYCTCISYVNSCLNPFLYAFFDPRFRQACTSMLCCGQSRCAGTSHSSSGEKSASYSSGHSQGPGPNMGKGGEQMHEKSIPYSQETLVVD
APJ ag = agonists of human apelin receptor APJ, primary screen, CHO-K1 cells, PathHunter beta-arrestin, luminescence; 0% DMSO wells, 100% apelin; AID 2520, 2010; P35414; activation, % at 20 µM; 0.11% of 330,000 active;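 active means activation more than six SD over the plate average, tested at 20 µM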
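system = engineered CHO-K1 APJ arrestin reporter cells | input = 1000 cells per well | timing = overnight seeding, 90 min compound at 25 °C, 1 h detection | measured by = enzyme-fragment complementation luminescence | read-out = beta-arrestin recruitment to APJ as agonist activity, luminescent signal | control set = negative DMSO alone, positive Apelin-13 at 10 nM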
CXCR6 inh = CXCR6 receptor inhibitors, primary screen, cell-based, beta-arrestin, luminescence, CHO-K1 PathHunter, 1536-well | inhibition, % at 20 µM | 0.36% of 360,000 active; in the data active means inhibition above about 34%, passing the limit was not always enough;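 further: antagonist mode with CXCL16 agonist at 10 nM final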
CCR6 antagonist = CCR6 receptor antagonists, primary screen, cell-based, CHO-K1, luminescence, beta-arrestin, uHTS. inhibition, % at 20 µM. C-C chemokine receptor type 6 (Homo sapiens), P51684. CHO-K1 CCR6 PathHunter beta-arrestin, CCL20-stimulated. 0.49% of 340,000 active;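 active means compounds whose inhibition of the agonist-driven luminescence signal at 20 µM reaches about 50%, limit read from the data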;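 further: cells stimulated with CCL20 at 14 nM final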
HTR2A ag = mouse Htr2a agonists via beta-arrestin recruitment, primary screen, cell-based, luminescence. 5-hydroxytryptamine receptor 2A (Mus musculus), P35363. CHO-K1 mHTR2A beta-arrestin complementation; percent of 30 µM serotonin response. activation, % at 7.6 µM. 0.66% of 360,000 active;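 active means activation above a run cutoff, the mean activation of all tested compounds plus 3 SD, cut at about 14% in these data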
MOR ag counter = OPRM1 agonists via beta-arrestin recruitment, confirmation, counter-screen for mouse HTR2A agonist project, cell-based, luminescence, single concentration. U2OS OPRM1 beta-arrestin PathHunter; DMSO 0%, DAMGO 9.3 µM 100%. shares compounds with HTR2A ag. AID 624380, 2012. 5.3% of 2,300 active. activation, % at 9.3 µM;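 active means mean activation above the mean of DMSO-only wells plus 3 SD, cut at about 0.5% in these data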
HTR2A ag conf = mouse HTR2A agonists, beta-arrestin recruitment, confirmation, cell-based, luminescence, CHO-K1 PathHunter, triplicate; shares compounds with HTR2A ag; DMSO 0%, 30 µM serotonin 100%; activation, % at 7.6 µM; 19% of 2,300 active; AID 624381, 2012;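 active means mean activation across triplicates above the hit threshold derived in the original primary screen, cut at about 15% in these data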
Numbers stand for hits; – = inactive; · = not tested or not shown.

SMILES | EBI2 antag | APJ antag | APJ ag | CXCR6 inh | CCR6 antagonist | HTR2A ag | MOR ag counter | HTR2A ag conf
Cn1c(N)c(C(=O)/C=C/c2ccccc2)c(=O)[nH]c1=O | – | – | – | – | – | 26 | – | –
CCC12CC1(C(=O)OC)C(=O)N1CCc3c([nH]c4ccccc34)C12 (centres undefined) | – | · | · | – | · | 36.8 | – | 28.3
Cc1cccc(C2CC3(CC(C)(C)NC(=S)N3)Oc3cc(O)ccc32)c1 (centres undefined) | – | – | – | – | – | – | · | ·
CCn1c(CNC(=O)c2ccco2)nnc1SCC(=O)Nc1cc(C)c(C)cc1Br | – | – | – | – | – | 15.0 | 1.0 | –
CCCCCC(=O)Nc1cccc(C2=NOC3(C2)C[C@H](C(N)=O)N(C(=O)COc2ccc(Cl)cc2)C3)c1 (some centres undefined) | – | – | – | – | – | 22 | – | –
COc1ccc(CN(C)c2ncnc(N)n2)cc1 | – | – | – | – | – | 19 | – | –
COCCCNC(=O)C[C@H]1C[C@H](C(=O)N(C(C)C)C(C)C)[C@@]2(C)c3[nH]c4cc(CCC(=O)N(C)C)ccc4c3CCN2C1=O | – | · | · | – | – | – | · | ·
O=C(N/N=C/c1ccc(OC(=O)c2ccccc2)c([N+](=O)[O-])c1)c1ccc(O)cc1 | – | – | – | – | – | 16 | – | –
O=C1CC(Sc2nnc(-c3ccccc3)o2)C(=O)N1c1ccccc1 (centres undefined) | – | – | – | – | – | – | · | ·
Cc1ccccc1OCC(=O)NCC(c1cccs1)N1CCOCC1 (centres undefined) | – | – | – | – | – | 18 | – | –
CC(=NC1CC1)c1c(-c2ccccc2)[nH]n(-c2nc3ccccc3s2)c1=O | – | – | – | – | – | 15 | – | –
COc1ccc(S(=O)(=O)N2CCOC2CNC(=O)C(=O)NCCc2ccccc2)cc1 (centres undefined) | – | – | – | – | – | 46 | – | –
Cc1nc(Nc2ncc3c(n2)CC(C)(C)CC3=O)nc2ccccc12 | – | · | · | – | – | – | · | ·
Cc1nc(NC(=O)c2ccccc2)sc1Cc1ccc2c(c1)OCO2 | – | – | – | – | – | – | · | ·
CCCC1C(=O)N(Cc2ccccc2)C(=O)CC1C (centres undefined) | – | – | – | – | – | – | · | ·
COC(=O)Cc1ccc(NC(=S)N2CCN(c3cccc(O)c3)CC2)cc1 | – | – | – | – | – | 24.5 | – | –
O=C(NCc1ccccc1)Nc1nnc([C@@H]2C[C@H](O)[C@@H](CO)O2)s1 | – | · | · | – | · | – | · | ·
COC(=O)C(C)Sc1nnc(Cc2cc(=O)[nH]c(=O)[nH]2)n1-c1cc(C)ccc1C (centres undefined) | – | – | – | – | – | 31.4 | – | –
CC(C)[C@H](NC(=O)C1CC(=O)N(c2ccc3c(c2)OCCO3)C1)C(=O)NC1CCCC1 (some centres undefined) | – | – | – | – | – | 22 | – | –
Cc1ccc(C)c(N2CCN(S(=O)(=O)c3ccc4c(c3)CCN4C(=O)CCC(=O)O)CC2)c1 | – | – | – | – | – | – | · | ·
Cc1cccc(NC(=O)c2cc3c(=O)n4ccccc4nc3n(CC(C)C)c2=N)c1 | – | – | – | – | – | 15 | – | –
O=C(Cn1ccc2ccccc2c1=O)NCC(=O)N1CCN(c2ccc(F)cc2)CC1 | – | – | – | – | – | – | · | ·
Cc1c(Cc2ccc3c(c2)OCO3)sc(NC(=O)c2ccccc2)c1C(N)=O | – | – | – | – | – | 15 | – | –
O=S(CC(O)c1ccccc1)c1ccccc1 (centres undefined) | – | · | · | – | · | – | · | ·
CCCCn1c(SCC(=O)NCc2ccco2)nc2ccccc2c1=O | – | – | – | – | – | – | · | ·
SMILES | EBI2 antag | APJ antag | APJ ag | CXCR6 inh | CCR6 antagonist | HTR2A ag | MOR ag counter | HTR2A ag conf
COc1ccc(CN2C(=O)C(CC(=O)NCCc3ccccn3)CC(C(=O)N3CCOCC3)=C2C)cc1 (centres undefined) | – | · | · | – | · | – | · | ·
O=C(Nc1ccccc1)C1=C[C@H](c2ccc3c(c2)OCO3)C[C@H](OCc2ccc(CO)cc2)O1 | – | – | – | – | – | – | · | ·
O=C1NC[C@@H](CCCCN2C[C@H](Cc3ccccc3)N(CCc3ccc(O)cc3)C(=O)C2=O)N(CC2CCCCC2)C1=O | – | · | · | – | · | – | · | ·
Oc1cccc(NC(=S)Nc2ccccc2)c1 | – | – | – | – | – | 18 | – | –
CCOc1ccc2oc(-c3ccccc3)c(C(=O)N(C)C)c2c1 | – | – | – | – | – | – | · | ·
COc1ccccc1C(=O)NC(=O)COc1ccc([N+](=O)[O-])cc1 | – | – | – | – | – | – | · | ·
CSc1ccc(/C=C/C(=O)OCC(=O)N(C)CCC#N)cc1 | – | – | – | – | – | – | · | ·
CCN(CC)S(=O)(=O)c1ccc(N=Nc2c(C)[nH]n(C(N)=S)c2=O)cc1 | – | – | – | – | – | – | · | ·
Nc1nc(N2CCN(Cc3ccccc3)CC2)n[nH]1 | – | – | – | – | – | 39 | – | 110
COc1cc2c(cc1OC)[C@@H]1Cc3cc4c(cc3[C@H](C2)N1C)OCO4 | – | – | – | – | – | 17.7 | – | –
C=C1[C@@H](O)[C@H](CC(C)C)N(Cc2ccccc2Br)S1(=O)=O | – | · | · | – | – | – | · | ·
O=S(=O)(Nc1cccc(-n2cnnn2)c1)c1ccccc1 | – | – | – | – | – | 15 | – | –
N=c1sccn1CC(=O)Nc1cccc2ccccc12 | – | – | – | – | – | 20 | – | –
Cc1cccc(C)c1OCc1cc(C(=O)N2CCCC2c2nonc2C)no1 (centres undefined) | – | – | – | – | – | 14 | – | –
O=C(CC1C(=O)NCCN1Cc1ccccc1C(F)(F)F)NCCn1cccn1 (centres undefined) | – | – | – | – | – | 16 | – | –
